Source: ChEMBL document CHEMBL4138173, “Molecular docking, design, synthesis and antifungal activity study of novel triazole derivatives” (2018)
≈ marks a conversion by molar mass, not a printed value.

Tests used:
Assay type in all cases: functional
Candida albicans = assay: Antifungal activity against Candida albicans SC5314 after 24 hrs; conditions: SC5314, 24 h
In short: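 Broth dilution MIC per NCCLS recommendations. Compounds were dissolved in DMSO in growth medium, then inoculated and incubated at 35 °C, with growth read at 24 h for C. albicans. MIC80 is the first well showing about 80% growth reduction versus the drug-free well. Values are the mean of three replicate tests.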

Cryptococcus neoformans = assay: Antifungal activity against Cryptococcus neoformans after 72 hrs
In short: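 NCCLS-based broth dilution against C. neoformans. Test agents were in DMSO in growth medium, inoculated and held at 35 °C, and MIC80 was read at 72 h. MIC80 is the first well with roughly 80% less growth than the drug-free well. Each value averages three replicate tests.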

Aspergillus fumigatus = assay: Antifungal activity against Aspergillus fumigatus after 5 to 7 days
In short: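 Filamentous fungi were tested by broth dilution following NCCLS recommendations. Compounds were dissolved in DMSO in growth medium, inoculated and incubated at 35 °C, with MIC80 read after 5–7 days. MIC80 is the first well with approximately 80% growth reduction relative to the drug-free well. Results are the mean of three replicates.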

Row | SMILES | MIC80 (Candida albicans) | MIC80 (Cryptococcus neoformans) | MIC80 (Aspergillus fumigatus)
1 | C[C@@H](N1CCCC1)[C@](O)(Cn1cncn1)c1ccc(F)cc1F | 0.125 µg/mL (≈ 0.388 µM) | 0.125 µg/mL (≈ 0.388 µM) | 1 µg/mL (≈ 3.1 µM)
2 | CCN1CCN([C@H](C)[C@](O)(Cn2cncn2)c2ccc(F)cc2F)CC1 | 2 µg/mL (≈ 5.47 µM) | 2 µg/mL (≈ 5.47 µM) | 64 µg/mL (≈ 175 µM)
3 | C[C@@H](n1cc(CN)nn1)[C@](O)(Cn1cncn1)c1ccc(F)cc1F | 0.25 µg/mL (≈ 0.716 µM) | 0.25 µg/mL (≈ 0.716 µM) | > 64 µg/mL
4 | C[C@@H](n1cc(-c2cccs2)nn1)[C@](O)(Cn1cncn1)c1ccc(F)cc1F | 0.0625 µg/mL (≈ 0.155 µM) | 0.0625 µg/mL (≈ 0.155 µM) | 16 µg/mL (≈ 39.8 µM)
5 | C[C@@H](n1cc(-c2ccccc2Cl)nn1)[C@](O)(Cn1cncn1)c1ccc(F)cc1F | 0.0156 µg/mL (≈ 0.0362 µM) | 0.0156 µg/mL (≈ 0.0362 µM) | 16 µg/mL (≈ 37.1 µM)
6 | CCCCN[C@H](C)[C@](O)(Cn1cncn1)c1ccc(F)cc1F | 0.125 µg/mL (≈ 0.385 µM) | 0.125 µg/mL (≈ 0.385 µM) | 8 µg/mL (≈ 24.7 µM)
7 | CCN(C1CC1)[C@H](C)[C@](O)(Cn1cncn1)c1ccc(F)cc1F | 1 µg/mL (≈ 2.97 µM) | 1 µg/mL (≈ 2.97 µM) | > 64 µg/mL
8 | C[C@@H](NCc1ccccc1)[C@](O)(Cn1cncn1)c1ccc(F)cc1F | 0.0312 µg/mL (≈ 0.0872 µM) | 0.125 µg/mL (≈ 0.349 µM) | 1 µg/mL (≈ 2.79 µM)
9 | C[C@@H](N=[N+]=[N-])[C@](O)(Cn1cncn1)c1ccc(F)cc1F | 0.0156 µg/mL (≈ 0.053 µM) | 0.0625 µg/mL (≈ 0.212 µM) | 8 µg/mL (≈ 27.2 µM)
10 | C[C@@H](N(Cc1ccc(Cl)cc1)C1CC1)[C@](O)(Cn1cncn1)c1ccc(F)cc1F | 8 µg/mL (≈ 18.5 µM) | 4 µg/mL (≈ 9.24 µM) | > 64 µg/mL
11 | C[C@@H](n1cc(-c2cccnc2)nn1)[C@](O)(Cn1cncn1)c1ccc(F)cc1F | 0.5 µg/mL (≈ 1.26 µM) | 1 µg/mL (≈ 2.52 µM) | > 64 µg/mL
12 | C[C@@H](n1cc(C2CC2)nn1)[C@](O)(Cn1cncn1)c1ccc(F)cc1F | 0.0625 µg/mL (≈ 0.173 µM) | 0.0625 µg/mL (≈ 0.173 µM) | 32 µg/mL (≈ 88.8 µM)
13 | CCC(C)N[C@H](C)[C@](O)(Cn1cncn1)c1ccc(F)cc1F (stereo partly specified) | 0.125 µg/mL (≈ 0.385 µM) | 0.125 µg/mL (≈ 0.385 µM) | 4 µg/mL (≈ 12.3 µM)

The remaining lines, values ahead:

Row | MIC80 (Candida albicans) | MIC80 (Cryptococcus neoformans) | MIC80 (Aspergillus fumigatus) | SMILES
14 | 0.125 µg/mL (≈ 0.29 µM) | 0.0156 µg/mL (≈ 0.0362 µM) | 32 µg/mL (≈ 74.3 µM) | C[C@@H](n1cc(-c2ccc(Cl)cc2)nn1)[C@](O)(Cn1cncn1)c1ccc(F)cc1F
15 | 0.5 µg/mL (≈ 1.22 µM) | 0.5 µg/mL (≈ 1.22 µM) | > 64 µg/mL | C[C@@H](n1cc(-c2ccc(N)cc2)nn1)[C@](O)(Cn1cncn1)c1ccc(F)cc1F
16 | 0.125 µg/mL (≈ 0.315 µM) | 0.0625 µg/mL (≈ 0.158 µM) | 16 µg/mL (≈ 40.4 µM) | C[C@@H](n1cc(-c2ccccc2)nn1)[C@](O)(Cn1cncn1)c1ccc(F)cc1F
17 | 0.25 µg/mL (≈ 0.603 µM) | 0.0625 µg/mL (≈ 0.151 µM) | > 64 µg/mL | C[C@@H](n1cc(-c2cccc(F)c2)nn1)[C@](O)(Cn1cncn1)c1ccc(F)cc1F
18 | 0.0625 µg/mL (≈ 0.151 µM) | 0.0625 µg/mL (≈ 0.151 µM) | 32 µg/mL (≈ 77.2 µM) | C[C@@H](n1cc(-c2ccc(F)cc2)nn1)[C@](O)(Cn1cncn1)c1ccc(F)cc1F
19 | 0.5 µg/mL (≈ 1.05 µM) | 1 µg/mL (≈ 2.1 µM) | > 64 µg/mL | C[C@@H](n1cc(-c2cccc(Br)c2)nn1)[C@](O)(Cn1cncn1)c1ccc(F)cc1F
20 | 0.5 µg/mL (≈ 1.22 µM) | 1 µg/mL (≈ 2.43 µM) | > 64 µg/mL | C[C@@H](n1cc(-c2cccc(N)c2)nn1)[C@](O)(Cn1cncn1)c1ccc(F)cc1F
21 | 0.5 µg/mL (≈ 1.18 µM) | 0.5 µg/mL (≈ 1.18 µM) | > 64 µg/mL | CCc1ccc(-c2cn([C@H](C)[C@](O)(Cn3cncn3)c3ccc(F)cc3F)nn2)cc1
22 | 0.125 µg/mL (≈ 0.305 µM) | 0.0625 µg/mL (≈ 0.152 µM) | > 64 µg/mL | Cc1ccc(-c2cn([C@H](C)[C@](O)(Cn3cncn3)c3ccc(F)cc3F)nn2)cc1
